Assay [1] concerns Bacteria. Kind of assay: Inhibition of […] (unknown origin) using imipenem as substrate at 50 uM by spectrophotometric assay relative to control. The procedure, abridged:
(§1)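 Reporter-substrate spectrophotometric assay in 50 mM HEPES pH 7.5. Imipenem 150 μM (final) hydrolysis followed as absorbance change at 300 nm, with and without 50 μM compound. Compounds dissolved in DMSO (100 mM stock) and diluted in reaction buffer. % inhibition = 100 − 100×(vi/v0). 5 mM EDTA served as inhibition control.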

Assay [2] deals with Bacteria. The assay can be described thus: Inhibition of VIM-2 (unknown origin) using imipenem as substrate at 50 uM by spectrophotometric assay relative to control. The procedure, abridged:
as §1

The subject of assay [3] is Bacteria. Kind of assay: Inhibition of IMP-1 (unknown origin) using imipenem as substrate at 50 uM by spectrophotometric assay relative to control. The procedure, abridged:
as §1

A short description of assay [4]: Inhibition of […] (unknown origin) using imipenem as substrate by spectrophotometric assay relative to control. Details: species or system Bacteria. In a few lines: (§2)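 Ki from a competitive model. Initial rates of hydrolysis of 150 μM imipenem (reporter substrate) measured spectrophotometrically in 50 mM HEPES pH 7.5 at varying inhibitor concentrations. v0/vi plotted against [I], and Ki = KM/[(KM+[S])·slope]. Assays run in triplicate.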

In assay [5] the test system is Klebsiella pneumoniae. The assay can be described thus: Antibacterial activity against Klebsiella pneumoniae SI-518 assessed as reduction in microbial growth after 24 hrs by two-fold serial dilution method. It is filed as functional. The procedure, abridged: (§3)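 NDM-1-producing clinical isolate; meropenem MIC measured without inhibitor and with a fixed 32 μg/mL inhibitor (in each well and in the diluent) over two-fold serial dilutions. Mueller-Hinton broth, 5×10^4 CFU/well inoculum, per CLSI. Incubated 35 °C for 24 h and read visually. Triplicate. Compounds from a DMSO stock diluted in medium.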

Assay [6] concerns Escherichia coli. Kind of assay: Antibacterial activity against Escherichia coli SI-004M assessed as reduction in microbial growth after 24 hrs by two-fold serial dilution method. It is filed as functional. The procedure, abridged:
as §3

For assay [7], the system named is Klebsiella pneumoniae. The assay can be described thus: Synergistic antibacterial activity against Klebsiella pneumoniae SI-518 assessed as meropenem MIC at 32 ug/ml after 24 hrs by two-fold serial dilution method. Particulars: dose 32 µg/ml. Format: functional. The procedure, abridged:
(§4)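 Meropenem MICs against NDM-1-producing clinical isolates, with or without inhibitor fixed at 32 μg/mL, by two-fold serial dilution in Mueller-Hinton broth. Inoculum 5×10^4 CFU/well, CLSI method. Inhibitor added before the antibiotic. Plates incubated 24 h at 35 °C and read visually. Done in triplicate.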

For assay [8], the system named is Escherichia coli. The assay can be described thus: Synergistic antibacterial activity against Escherichia coli SI-004M assessed as meropenem MIC at 32 ug/ml after 24 hrs by two-fold serial dilution method. Format: functional. As to conditions: dose 32 µg/ml. The procedure, abridged:
as §4

Assay [9] relates to Klebsiella pneumoniae. The assay can be described thus: Synergistic antibacterial activity against Klebsiella pneumoniae SI-518 assessed as fold reduction in meropenem MIC at 32 ug/ml after 24 hrs by two-fold serial dilution method. It is filed as functional. Particulars: dose 32 µg/ml. The procedure, abridged:
as §4

In assay [10] the test system is Escherichia coli. The assay can be described thus: Synergistic antibacterial activity against Escherichia coli SI-004M assessed as fold reduction in meropenem MIC at 32 ug/ml after 24 hrs by two-fold serial dilution method. It is filed as functional. As to conditions: dose 32 µg/ml. The procedure, abridged: as §4
A short description of assay [11]: Inhibition of IMP-1 (unknown origin) using imipenem as substrate by spectrophotometric assay relative to control. Further details: species or system Bacteria. The procedure, abridged: as §2

Where only a bound is given, the exact number is not on record here.

On to `CCCCOc1ccc(/C=C2\Oc3cc(O)cc(O)c3C2=O)c(O)c1`, for which the inhibition (in general, the drop in the measured response relative to a control, in per cent) in the assay with Bacteria [1] worked out at 46%.

With `Oc1cccc2ccc(CCc3ccccc3)nc12`, the inhibition with Bacteria [2] stood at 28%; in the assay with Bacteria [3], 76%; in the assay on Bacteria [1], 85%.

Regarding `O=C1/C(=C/c2ccc(O)c(O)c2)Cc2cc(O)cc(O)c21`, the inhibition in the assay with Bacteria [2] is less than 20%; in the assay with Bacteria [3], 23%; with Bacteria [1] it was 77%. In assay [4], the affinity corresponds to a Ki of 4.1 µM.

For the compound `O=C(/C=C/c1ccc(N2CCOCC2)cc1)c1ccccc1O`, the inhibition in the assay on Bacteria [1] was determined as 24%.

`C[C@@H](O)[C@H]1C(=O)N2C(C(=O)O)=C(S[C@@H]3CN[C@H](C(=O)N(C)C)C3)[C@H](C)[C@H]12` [MEROPENEM]: the MIC with Klebsiella pneumoniae [5] and with Escherichia coli [6] was 64 µg/mL each time.

As for `O=C1/C(=C/c2ccc(N3CCCCC3)cc2)Oc2cc(O)cc(O)c21`, the inhibition in the assay with Bacteria [2] is less than 20%; with Bacteria [3], less than 20%; in the assay on Bacteria [1], 74%. Also, in assay [4], the Ki (commonly the equilibrium dissociation constant of an inhibitor or competing ligand from its target) is 4.8 µM.

As to `Oc1cccc2ccc(CCc3ccc4c(c3)OCO4)nc12`, the MIC in the assay with Klebsiella pneumoniae [7] and in the assay with Escherichia coli [8] was 64 µg/mL in each case. For the same compound, the inhibition in the assay with Bacteria [2] worked out at 38%; in the assay on Bacteria [3], 71%; in the assay on Bacteria [1] it was 90%. In assay [4], this compound showed a Ki of 1.1 µM.

Turning to `Oc1cccc2ccc(/C=C/c3ccccc3)nc12`, the MIC (usually the smallest concentration in the dilution series that meets the test's criterion for growth inhibition) with Klebsiella pneumoniae [7] amounted to 0.25 µg/mL; in the assay on Escherichia coli [8], 1 µg/mL. Further, the “fold change (FC)” value was 256 in the assay on Klebsiella pneumoniae [9] and 64 with Escherichia coli [10]. Further, the figures for the inhibition in the assay on Bacteria [2], with Bacteria [3] and with Bacteria [1] were 37%, 84% and 95%, respectively. The Ki in assay [4] is 2.2 µM; in [11], 4.7 µM.

`O=C(/C=C/c1ccc(N2CCCCC2)cc1)c1ccccc1O` returned an inhibition in the assay on Bacteria [1] of 35%.

Turning to `O=C(/C=C/c1ccc2c(c1)OCO2)c1ccccc1O`, the inhibition in the assay with Bacteria [1] is less than 20%.

As to `Oc1cccc2ccc(/C=C/c3ccc4c(c3)OCO4)nc12`, the inhibition was determined as 26% in the assay with Bacteria [2], 79% in the assay with Bacteria [3] and 93% with Bacteria [1].

The values are drawn from ChEMBL document CHEMBL5113498, “A fragment-based drug discovery strategy applied to the identification of NDM-1 β-lactamase inhibitors” (Eur J Med Chem, 2022).
